Data as given in ChEMBL document CHEMBL2176911 (J Med Chem, 2012).
The source made the active and inactive calls. No cut-off for these calls is given here.

Assays:
[1] = molecular target: Dual specificity protein kinase CLK1 (Mus musculus) (UniProt P22518); assay: Inhibition of mouse recombinant GST-tagged CLK1 expressed in Escherichia coli using GRSRSRSRSRSR as substrate and [gamma33P]ATP at 10 uM after 30 mins by scintillation counting
Method in brief: (§1)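 Radiometric kinase assay with the RS peptide as substrate and 15 μM [γ-33P]ATP.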

[2] = molecular target: T1, Dual specificity tyrosine-phosphorylation-regulated kinase 2 (Homo sapiens) (UniProt Q92630); assay: Inhibition of human recombinant GST-tagged DYRK2 expressed in Escherichia coli using GRSRSRSRSRSR as substrate and [gamma33P]ATP at 10 uM after 30 mins by scintillation counting
T1 sequence (whole entry): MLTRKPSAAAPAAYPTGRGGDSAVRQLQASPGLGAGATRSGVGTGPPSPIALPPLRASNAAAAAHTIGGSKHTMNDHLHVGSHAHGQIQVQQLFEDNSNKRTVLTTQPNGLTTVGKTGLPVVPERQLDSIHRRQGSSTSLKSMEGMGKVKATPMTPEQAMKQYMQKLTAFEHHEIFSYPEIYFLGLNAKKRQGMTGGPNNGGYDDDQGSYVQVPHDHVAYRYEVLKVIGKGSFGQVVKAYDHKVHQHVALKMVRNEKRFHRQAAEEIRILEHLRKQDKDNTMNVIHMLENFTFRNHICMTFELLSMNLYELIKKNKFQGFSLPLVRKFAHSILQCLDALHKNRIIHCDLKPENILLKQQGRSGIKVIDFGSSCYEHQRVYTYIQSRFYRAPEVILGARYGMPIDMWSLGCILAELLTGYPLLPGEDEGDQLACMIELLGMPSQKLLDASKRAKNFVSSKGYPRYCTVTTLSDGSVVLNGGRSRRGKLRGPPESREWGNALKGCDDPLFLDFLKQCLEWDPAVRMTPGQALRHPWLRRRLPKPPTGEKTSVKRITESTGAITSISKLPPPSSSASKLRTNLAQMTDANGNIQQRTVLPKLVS

[3] = molecular target: Dual specificity protein kinase CLK3 (Mus musculus) (UniProt O35492); assay: Inhibition of mouse recombinant GST-tagged CLK3 expressed in Escherichia coli using GRSRSRSRSRSR as substrate and [gamma33P]ATP at 10 uM after 30 mins by scintillation counting; method in brief: as §1
Chain of Dual specificity protein kinase CLK3 (Mus musculus) (O35492 whole entry): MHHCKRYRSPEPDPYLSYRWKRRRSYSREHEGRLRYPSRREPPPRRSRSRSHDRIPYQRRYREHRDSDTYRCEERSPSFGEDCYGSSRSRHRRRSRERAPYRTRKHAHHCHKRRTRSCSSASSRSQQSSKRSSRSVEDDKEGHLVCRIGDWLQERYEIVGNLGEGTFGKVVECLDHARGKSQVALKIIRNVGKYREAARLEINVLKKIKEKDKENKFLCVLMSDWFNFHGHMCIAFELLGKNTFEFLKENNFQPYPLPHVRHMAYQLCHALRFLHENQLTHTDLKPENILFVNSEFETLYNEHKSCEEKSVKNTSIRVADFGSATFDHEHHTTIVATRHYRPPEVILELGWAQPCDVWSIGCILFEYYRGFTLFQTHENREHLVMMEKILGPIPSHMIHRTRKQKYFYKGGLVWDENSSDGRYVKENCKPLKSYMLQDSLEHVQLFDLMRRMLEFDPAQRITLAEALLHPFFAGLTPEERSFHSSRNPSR

[4] = molecular target: Dual specificity tyrosine-phosphorylation-regulated kinase 1A (Homo sapiens) (UniProt Q13627); assay: Inhibition of human recombinant GST-tagged DYRK1A expressed in Escherichia coli using GRSRSRSRSRSR as substrate and [gamma33P]ATP at 15 uM after 30 mins by scintillation counting
HT-22 [5] = assay: Neuroprotective activity against glutamate-induced toxicity in mouse HT22 cells after 24 hrs by MTS assay; type: functional, cell-based
HT-22 [6] = assay: Inhibition of GSK3 in mouse HT22 cells at 10 uM after 4 hrs; type: cell-based
HT-22 [7] = assay: Inhibition of GSK3-mediated […] phosphorylation in mouse HT22 cells at 10 uM after 24 hrs by Western blot analysis in presence of MG132; type: cell-based
[8] = molecular target: Dual specificity tyrosine-phosphorylation-regulated kinase 1A (Mus musculus) (UniProt Q61214); assay: Inhibition of DYRK1A in mouse HT22 cells at 10 uM after 4 hrs; type: cell-based; conditions: HT-22

Chain of Dual specificity protein kinase CLK1 (Mus musculus) (P22518 whole entry, looked up): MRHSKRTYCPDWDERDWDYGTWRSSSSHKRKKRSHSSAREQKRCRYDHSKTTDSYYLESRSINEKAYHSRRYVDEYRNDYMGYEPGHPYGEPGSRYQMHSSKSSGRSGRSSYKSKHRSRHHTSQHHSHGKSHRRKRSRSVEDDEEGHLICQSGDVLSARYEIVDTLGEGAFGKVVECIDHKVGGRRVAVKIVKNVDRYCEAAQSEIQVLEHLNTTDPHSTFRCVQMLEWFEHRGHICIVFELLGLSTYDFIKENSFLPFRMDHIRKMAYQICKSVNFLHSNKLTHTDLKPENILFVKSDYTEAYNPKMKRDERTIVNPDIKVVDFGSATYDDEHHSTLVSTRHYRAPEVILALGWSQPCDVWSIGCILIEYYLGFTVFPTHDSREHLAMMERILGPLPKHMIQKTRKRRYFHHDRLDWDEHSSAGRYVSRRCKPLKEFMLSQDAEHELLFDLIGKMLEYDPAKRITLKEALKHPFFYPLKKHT

SMILES	inhibition [1]	inhibition [2]	inhibition [3]	inhibition [4]	Activity (HT-22 [5])	inhibition (HT-22 [6])	inhibition (HT-22 [7])	inhibition [8]
COc1ccc2c3c1O[C@H]1C[C@@H](O)C=C[C@@]31CCN(C)C2	inactive	inactive	inactive	inactive				
CCN(C)C(=O)Oc1cccc([C@H](C)N(C)C)c1	inactive	inactive	inactive	inactive				
Nc1ccc(C(=O)Nc2cccc(-c3nc(N4CCOCC4)c4oc5ncccc5c4n3)c2)cn1					inactive			
O=C(O)c1ccc2c(c1)nc(Nc1cccc(Cl)c1)c1ccncc12					inactive			
O=C1Cc2c([nH]c3ccc([N+](=O)[O-])cc23)-c2ccccc2N1					Active	Active	Active	inactive
COc1cc2c(cc1OC)C(=O)C(CC1CCN(Cc3ccccc3)CC1)C2 (stereo not drawn)	inactive	inactive	inactive	inactive				
